Assay results reported in ChEMBL document CHEMBL1156767, “Indol-3-ylcycloalkyl ketones: effects of N1 substituted indole side chain variations on CB(2) cannabinoid receptor activity” (J Med Chem, 2010).

Legend:
[1] = molecular target: T1, Cannabinoid receptor 2 (Homo sapiens, UniProt P34972); assay: Displacement of [3H]CP-55940 from human recombinant CB2 receptor expressed in HEK293 cells; type: cell-based
[2] = molecular target: T1, Cannabinoid receptor 2; assay: Agonist activity at human recombinant CB2 receptor expressed in HEK293 cells coexpressing Galphaq/o5 assessed as calcium mobilization by FLIPR assay relative to CP-55940; type: functional, cell-based
Procedure, shortened: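 HEK cells stably coexpressing human CB2 and chimeric Gαq/o5 were seeded at 75 000 cells/well the day before and loaded with no-wash calcium dye. […] Mean ± SEM, ≥3 experiments in duplicate.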

[3] = molecular target: Cannabinoid receptor 1 (Homo sapiens, UniProt P21554); assay: Displacement of [3H]CP-55940 from human recombinant CB1 receptor expressed in CHO cells; type: cell-based; conditions: read-out: Ki
[4] = molecular target: T1, Cannabinoid receptor 2; assay: Agonist activity at human recombinant CB2 receptor expressed in HEK293 cells coexpressing Galphaq/o5 assessed as calcium mobilization by FLIPR assay; type: functional, cell-based
Procedure, shortened: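 HEK cells stably coexpressing human CB2 and chimeric Gαq/o5 were seeded at 75 000 cells/well the day before and loaded with no-wash calcium dye. Mean ± SEM, ≥3 experiments in duplicate.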

[5] = organism: Homo sapiens; assay: Selectivity ratio of Ki for human recombinant CB1 receptor to Ki for human recombinant CB2 receptor
Procedure, shortened: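 Membranes were from HEK cells stably expressing human CB2 and CHO cells stably expressing human CB1. Competition was run against 0.5 nM [3H]CP-55,940 in 50 mM Tris-HCl pH 7.4, 2.5 mM EDTA, 5 mM MgCl2, 0.05% fatty-acid-free BSA, for 90 min at 30 °C, then filtered. Nonspecific binding was set with 10 μM unlabeled CP-55,940. Ki came from one-site fits. Mean ± SEM, ≥3 experiments in duplicate.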

Chain of Cannabinoid receptor 1 (P21554 whole entry): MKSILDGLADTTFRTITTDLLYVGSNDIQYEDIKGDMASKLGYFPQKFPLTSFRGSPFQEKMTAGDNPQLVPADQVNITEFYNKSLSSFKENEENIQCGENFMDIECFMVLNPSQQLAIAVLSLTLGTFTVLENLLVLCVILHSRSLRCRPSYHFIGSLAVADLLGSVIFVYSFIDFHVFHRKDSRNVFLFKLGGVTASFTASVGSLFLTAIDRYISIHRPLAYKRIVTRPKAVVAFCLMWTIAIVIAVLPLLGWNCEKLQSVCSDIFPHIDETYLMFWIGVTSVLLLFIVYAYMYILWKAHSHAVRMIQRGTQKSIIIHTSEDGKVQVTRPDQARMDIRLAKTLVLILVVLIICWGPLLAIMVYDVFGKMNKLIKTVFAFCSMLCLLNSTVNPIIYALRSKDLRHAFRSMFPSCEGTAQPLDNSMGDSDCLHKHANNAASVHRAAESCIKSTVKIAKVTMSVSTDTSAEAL
T1 sequence (P34972 whole entry): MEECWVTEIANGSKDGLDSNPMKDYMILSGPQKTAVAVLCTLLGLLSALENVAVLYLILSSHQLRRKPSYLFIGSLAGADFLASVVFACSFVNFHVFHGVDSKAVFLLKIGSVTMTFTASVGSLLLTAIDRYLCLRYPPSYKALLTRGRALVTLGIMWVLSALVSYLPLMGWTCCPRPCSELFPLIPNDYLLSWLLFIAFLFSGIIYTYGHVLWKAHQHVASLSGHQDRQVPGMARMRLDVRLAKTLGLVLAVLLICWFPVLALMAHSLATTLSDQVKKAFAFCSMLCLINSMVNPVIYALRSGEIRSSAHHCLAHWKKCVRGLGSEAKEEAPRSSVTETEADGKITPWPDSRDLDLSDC

SMILES	Ki ([1]; read-out: Ki)	Activity [2]	Ki [3]	EC50 [4]	Ratio Ki [5]	pKi ([1]; hek293)	Ki ([1]; read-out: pKi (converted))	Ki ([1]; hek293, read-out: Ki)
O=C(c1cn(CC2CCOCC2)c2ccccc12)C12CC3CC(CC(C3)O1)C2	5.9 nM	97%	538 nM	8 nM	91	–	–	–
CC1(C)C(C(=O)c2cn(CCN3CCNCC3)c3ccccc23)C1(C)C	> 1000 nM	30%	> 10000 nM	2200 nM	–	< 6	–	–
CC1(C)C(C(=O)c2cn(CCN3CCCC3)c3ccccc23)C1(C)C	5.8 nM	84%	> 10000 nM	70 nM	> 1720	–	–	–
CCCCn1cc(C(=O)C2C(C)(C)C2(C)C)c2ccccc21	2 nM	102%	91 nM	5 nM	46	–	–	–
CC1(C)C(C(=O)c2cn(CCCO)c3ccccc23)C1(C)C	2.1 nM	140%	2200 nM	27 nM	1050	–	–	–
CC1(C)C(C(=O)c2cn(CCN3CCCC3=O)c3ccccc23)C1(C)C	55 nM	97%	> 10000 nM	55 nM	> 182	–	53.7 nM	–
CC1(C)C(C(=O)c2cn(Cc3cccnc3)c3ccccc23)C1(C)C	30 nM	103%	2030 nM	75 nM	68	–	–	–
CN1CCC(CCn2cc(C(=O)C3C(C)(C)C3(C)C)c3ccccc32)CC1	> 1000 nM	–	> 10000 nM	–	–	< 6	–	–
CC1(C)C(C(=O)c2cn(Cc3ccccc3)c3ccccc23)C1(C)C	8.2 nM	59%	210 nM	93 nM	26	–	–	–
CC1(C(=O)c2cn(CC3CCOCC3)c3ccccc23)CC1(Cl)Cl (stereo not drawn)	181 nM	32%	3360 nM	782 nM	19	–	–	–
CC1(C)C(C(=O)c2cn(CCC3CCOCC3)c3ccccc23)C1(C)C	2.8 nM	90%	92 nM	15 nM	33	–	–	–
CN1CCCCC1Cn1cc(C(=O)c2cc([N+](=O)[O-])ccc2I)c2ccccc21 (stereo not drawn)	–	–	–	–	110	7.94	–	–
CC[C@H]1CC[C@H](C(=O)c2cn(CCN3CCOCC3)c3ccccc23)CC1	16 nM	59%	616 nM	85 nM	39	–	–	–
CC1(C)C(C(=O)c2cn(CCc3cccs3)c3ccccc23)C1(C)C	2.8 nM	86%	700 nM	96 nM	250	–	–	–
CC1(C)C(C(=O)c2cn(CCc3cccnc3)c3ccccc23)C1(C)C	20 nM	78%	> 10000 nM	62 nM	> 500	–	–	–
CC(=O)CCCCn1cc(C(=O)C2C(C)(C)C2(C)C)c2ccccc21	0.99 nM	89%	380 nM	6 nM	384	–	–	–
CC1(C)C(C(=O)c2cn(C(=O)CC3CCOCC3)c3ccccc23)C1(C)C	> 1000 nM	–	> 10000 nM	–	–	< 6	–	–
O=C(c1cn(CC2CCOCC2)c2ccccc12)C1CCCC1	11 nM	64%	131 nM	20 nM	12	–	–	–
CC1(C)C(C(=O)c2cn(CCC3CCNCC3)c3ccccc23)C1(C)C	> 1000 nM	–	> 10000 nM	–	–	< 6	–	–

SMILES	Ki ([1]; read-out: Ki)	Activity [2]	Ki [3]	EC50 [4]	Ratio Ki [5]	pKi ([1]; hek293)	Ki ([1]; read-out: pKi (converted))	Ki ([1]; hek293, read-out: Ki)
CC1(C)C(C(=O)c2cn(CCCN3CCOCC3)c3ccccc23)C1(C)C	> 1000 nM	56%	> 10000 nM	1520 nM	–	< 6	–	–
CC1(C)C(C(=O)c2cn(CC3CCOC3)c3ccccc23)C1(C)C (stereo not drawn)	0.14 nM	102%	630 nM	6 nM	4500	–	0.49 nM	–
CC1(C)C(C(=O)c2cn(CC3OCCO3)c3ccccc23)C1(C)C	1 nM	133%	280 nM	7 nM	280	–	–	–
CC1(C)C(C(=O)c2cn(CCc3nsc(Cl)n3)c3ccccc23)C1(C)C	8.3 nM	97%	4200 nM	109 nM	506	–	–	–
CC1(C)C(C(=O)c2cn(CCN3C(=O)CCC3=O)c3ccccc23)C1(C)C	170 nM	34%	> 10000 nM	77 nM	> 59	–	–	–
CC1(C)C(C(=O)c2cn(CCc3ccncc3)c3ccccc23)C1(C)C	31 nM	100%	2200 nM	162 nM	71	–	–	–
CC1(C(=O)c2cn(CCN3CCOCC3)c3ccccc23)CC1(Cl)Cl (stereo not drawn)	> 1000 nM	33%	> 10000 nM	716 nM	–	< 6	–	–
COCCCn1cc(C(=O)C2C(C)(C)C2(C)C)c2ccccc21	1.3 nM	108%	660 nM	26 nM	508	–	–	–
CC1(C)C(C(=O)c2cn(CCN)c3ccccc23)C1(C)C	> 1000 nM	–	> 10000 nM	> 10000 nM	–	< 6	–	–
CC1(C)C(C(=O)c2cn(Cc3ccncc3)c3ccccc23)C1(C)C	3.7 nM	99%	48 nM	30 nM	13	–	–	–
CC1(C)C(C(=O)c2cn(CCc3ccsc3)c3ccccc23)C1(C)C	1.8 nM	108%	148 nM	70 nM	82	–	–	–
CC1(C)C(C(=O)c2cn(CCCCCO)c3ccccc23)C1(C)C	0.71 nM	79%	680 nM	11 nM	958	–	–	–
CN1CCN(CCn2cc(C(=O)C3C(C)(C)C3(C)C)c3ccccc32)CC1	> 1000 nM	–	2150 nM	–	–	< 6	–	–
CC1(C)C(C(=O)c2cn(CCC(=O)O)c3ccccc23)C1(C)C	> 1000 nM	–	> 10000 nM	–	–	< 6	–	–
CC1(C)C(C(=O)c2cn(CCC(N)=O)c3ccccc23)C1(C)C	220 nM	107%	> 10000 nM	294 nM	–	–	–	–
O=C(c1cn(CCN2CCOCC2)c2ccccc12)C1CCC1	–	–	> 10000 nM	> 10000 nM	–	–	> 1000 nM	> 1000 nM
O=C(c1cn(CCN2CCOCC2)c2ccccc12)C1CCCC1	–	35%	> 10000 nM	819 nM	–	–	> 1000 nM	> 1000 nM
CC(C)[C@H]1CC[C@H](C(=O)c2cn(CCN3CCOCC3)c3ccccc23)CC1	190 nM	–	> 10000 nM	> 10000 nM	> 53	–	–	–
CN1CCCC1CCn1cc(C(=O)C2C(C)(C)C2(C)C)c2ccccc21 (stereo not drawn)	> 1000 nM	–	> 10000 nM	–	–	< 6	–	–
